TAAR1 antagonist = human TAAR1 antagonism. Q96RJ0. CHO RD-HGA16 TAAR1, Fluo-8 calcium fluorescence, antagonist. inhibition, % at 3 µM. 360,000 compounds, 1.5% hits. AID 624466;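 active means inhibition above a per-plate cutoff, the mean inhibition of test compounds on that plate plus 3 SD, cut at about 49% in these data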
Target sequence (Q96RJ0 whole entry, looked up): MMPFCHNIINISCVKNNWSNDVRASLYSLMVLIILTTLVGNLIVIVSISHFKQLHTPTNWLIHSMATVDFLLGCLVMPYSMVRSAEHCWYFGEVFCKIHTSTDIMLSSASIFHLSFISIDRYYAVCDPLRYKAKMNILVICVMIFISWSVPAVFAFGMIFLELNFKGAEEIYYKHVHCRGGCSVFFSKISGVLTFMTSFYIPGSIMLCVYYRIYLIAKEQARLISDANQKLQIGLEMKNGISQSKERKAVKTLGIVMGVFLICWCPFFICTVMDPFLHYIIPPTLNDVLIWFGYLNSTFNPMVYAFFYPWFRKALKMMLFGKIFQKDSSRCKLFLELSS
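Test system – hTAAR1-expressing CHO RD-HGA16 cells, Gα16-coupled · Also added – β-PEA at EC80 concentration, post-compound challenge · Compound – 3 µM, single point · Incubation – dye loading 75 min at 37 °C, then 30 min room temperature · Measured by – Fluo-8 intracellular calcium dye fluorescence, real-time kinetic reads · Benchmarks – vehicle and agonist controls · Replicates – singlicate, one well per test compound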
rCAG RNA binder = r(CAG) repeat RNA binding | TO-PRO-1 dye displacement fluorescence | inhibition, % at 3 µM | 370,000 compounds, 1.3% hits;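 active means inhibition above the plate cutoff, the mean of all test compounds on that plate plus 3 SD, cut at about 35% in these data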;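 further: higher means more dye released from RNA so lower well fluorescence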
HCV NS3 hel inh = blocks Hepatitis C virus NS3 helicase unwinding | inhibition, % at 10.9 µM | NS3 helicase DNA unwinding, Cy5 molecular beacon fluorescence | 290,000 compounds, 0.56% hits;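 active means inhibition above the mean of all tested compounds plus 3 SD, set per campaign, cut at about 35% in these data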
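Measured by: Cy5 fluorescence, 0 and 60 min reads / Assay system: NS3 helicase fragment of HCV / Control set: low DMSO, high thioflavine S at 110 µM / Times: 1 h reaction at 25 °C, ATP-initiated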
TAAR1 ag = human TAAR1 agonism | 360,000 compounds, 0.99% hits | CHO RD-HGA16 TAAR1, Fluo-8 calcium fluorescence; vehicle wells 0%, saturating PEA agonist 100% | activation, % at 3 µM | AID 624467;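 active means activation above the mean activation of all test compounds in the run plus 3 SD, cut at about 38% in these data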
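Test system: RD-HGA16 (CHO) cells co-expressing Gα16 and hTAAR1; dosing: one-point dosing at 3 µM (nominal); timing: 17-24 h seeding, 75 min 37 °C dye, 30 min RT; signal: kinetic Fluo-8 calcium fluorescence; read-out basis: % activation relative to PEA EC100 response; controls: DMSO and PEA EC100; replicates: n 1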
core dimer inh = HCV core protein dimerization inhibition; TR-FRET GST/Flag-core106 dimerization, 1536-well; inhibition, % at 5 µM; 300,000 compounds, 0.33% hits; AID 1899;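 active means inhibition above the mean of all tested compounds plus 3 SD, set per screening campaign, cut at about 45% in these data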
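Material: GST/Flag-tagged HCV core106 proteins. Incubation: 4 h, 22.5 °C incubation. Read-out basis: inhibition (%) from 671 over 617 nm ratio. Measured by: TR-FRET, excitation 340 nm, emission 617 and 671 nm.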
nonsel antag count = nonselective antagonism, TAAR1 counter-screen. shares compounds with TAAR1 antagonist. counterscreen cell line, calcium fluorescence, antagonist mode. 2,400 compounds, 77% hits. inhibition, % at 3 µM; in the data active means inhibition above about 22%;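 further: CHO-Ga16 host cells stimulated with ATP at an EC80 level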
TAAR1 antag conf = human TAAR1 antagonism, confirmed. shares compounds with TAAR1 antagonist. TAAR1-expressing cells, fluorescence antagonist read-out. inhibition, % at 3 µM. 2,400 compounds, 40% hits. AID 651785; in the data active means inhibition above about 49%;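 further: CHO-Ga16 host cells challenged with agonist PEA near its EC80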
Ga16 nonsel ag = counter-screen for TAAR1 antagonists: nonselective Ga16 agonists; shares compounds with TAAR1 antagonist; Ga16-expressing cells, calcium fluorescence, agonist counterscreen; activation, % at 3 µM; 2,400 compounds, 18% hits; in the data active means activation above about 12%
TAAR1 ag count = counter-screen for human TAAR1 antagonists: TAAR1 agonists; shares compounds with TAAR1 antagonist; hTAAR1 cell line, fluorescence activation, agonist mode; activation, % at 3 µM; 2,400 compounds, 2% hits; AID 651955; in the data active means activation above about 37%;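 further: CHO cells stably expressing TAAR1 with calcium dye readout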
Hits are given with their value; 0 = inactive; - = not tested or not shown. Sampled rows, rich in hits. Any-hit rate of the full collection: about 3.7%.

SMILES	TAAR1 antagonist	rCAG RNA binder	HCV NS3 hel inh	TAAR1 ag	core dimer inh	nonsel antag count	TAAR1 antag conf	Ga16 nonsel ag	TAAR1 ag count
CN(C)[C@@H]1CCN(c2ccc3c(c2)O[C@H]2CCN(C2)S3(=O)=O)C1	-	0	-	-	-	-	-	-	-
O=C1NC(=Nc2ccc(Cl)cc2)/C(=C/c2ccco2)S1	0	0	0	0	0	-	-	-	-
CCOC(=O)[C@@]12CN(C(=O)OC(C)(C)C)CC=C1N(Cc1ccc(OC)cc1)C(=O)[C@H]2CC(=O)NCCC(C)C	-	0	-	-	-	-	-	-	-
CC(C)c1[nH]nc2c1C(c1ccc(F)cc1)NC2=O (configuration not stated)	0	0	-	0	-	-	-	-	-
CCCNC(=O)Cn1c(=O)/c(=C/c2ccc(-c3cccc([N+](=O)[O-])c3)o2)s/c1=C\C(=O)C(C)(C)C	0	0	-	0	-	-	-	-	-
COc1ccc(NC(=O)CC2C(=O)N(C)C(=S)N2CCc2ccccc2F)cc1 (configuration not stated)	57	0	0	0	0	37	56	12	0
Cc1ccc(CN(C(=O)Cc2cccs2)C(C(=O)NC2CCCC2)c2ccncc2)cc1 (configuration not stated)	0	0	0	0	0	-	-	-	-
O=C(Nc1cccc(C(=O)O)c1)/C(=C/c1ccc([N+](=O)[O-])cc1)NC(=O)c1ccccc1	0	0	0	0	0	-	-	-	-
COc1ccccc1CN(Cc1nc2ccccc2c(=O)[nH]1)S(=O)(=O)c1ccc2ccccc2c1	70	0	0	0	0	25	56	0	0
CC(C)(C)N1C(=O)c2ccc(C(=O)Nc3ccc(O)cc3)cc2C1=O	63	0	0	0	0	24	0	0	0
COc1ccccc1/C=C/C(=O)NC(=S)NC(C)C	59.1	0	0	0	0	0	0	0	0
C=CCN1C(=O)[C@H](CC(=O)NCc2cccc(C(F)(F)F)c2)[C@@]2(C(=O)OCC)CCCC=C12	-	0	-	-	-	-	-	-	-
CCCCNCc1cc2ccccc2o1	103	0	0	0	0	0	0	0	0
COC(=O)c1cc(-c2ccc3ccccc3c2)c(=O)n2c1CCC2	-	0	-	-	-	-	-	-	-
CCCCOc1ccc(S(=O)(=O)NC(=O)C2(C)CCN2C(=O)c2cccc(F)c2)cc1 (configuration not stated)	0	0	-	0	-	-	-	-	-
CC(C)COc1ccc(C(=O)NNC(=O)c2ccc(=O)[nH]c2)cc1	103	0	-	0	-	0	0	0	0
O=C(Nc1cccc(/C=C/c2ccccn2)c1)c1ccc(-n2cncn2)c([N+](=O)[O-])c1	72.6	0	-	0	0	40.2	60.9	13.9	0
COc1cc(-c2nc(C(=O)NCC3CCCO3)cc3c2[nH]c2ccccc23)cc(OC)c1OC (configuration not stated)	61	0	0	0	0	28	0	0	0
COc1ccc(/C=N/NC(=O)c2nc(-c3ccccc3)cc(-c3ccccc3)n2)cc1O	62.7	0	0	0	0	34.8	52.8	0	0
CC(NCc1cccc(OCc2ccccc2)c1)C(O)c1ccccc1 (configuration not stated)	0	0	0	0	0	-	-	-	-
CC(=O)c1ccc(NC(=O)N2CCc3ccccc3C2)cc1	0	0	0	0	0	-	-	-	-

Screening data: PubChem BioAssay, The Scripps Research Institute Molecular Screening Center
